Calls of active or inactive are those of the source. The rule behind the calls is not given here.
Legend:
HL-60 [1] = experiment: Cytotoxicity against human HL60 cells assessed as reduction in cell viability incubated for 48 hrs in absence of ROS scavenger pyruvate by Alamar blue assay; type: cell-based; details: HL-60, 48 h
Procedure, shortened: (§1)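 HL-60, HEK293 and HeLa cells exposed to compound for 48 h with or without pyruvate as ROS scavenger; viability read by Alamar blue; IC50 in nM, mean of at least three replicates ± SEM.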

HeLa [2] = experiment: Cytotoxicity against human HeLa cells assessed as reduction in cell viability incubated for 48 hrs in absence of ROS scavenger pyruvate by Alamar blue assay; type: cell-based; procedure, shortened: as §1
[3] = Toxicity in dark agouti rat model of collagen-induced arthritis assessed as adverse effect at 0.38 mg/kg, ip administered on day 17 and treated until day 31; type: organism-based; details: in vivo
Procedure, shortened: (§2)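 Collagen-induced arthritis in dark agouti rats given daily i.p. doses from day 17 in 2% (v/v) DMSO vehicle; n = 8 per group. Tolerability followed as average body weight measured three times weekly, plus general health observation; animals removed early for high arthritis score or declining health.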

[4] = Toxicity in dark agouti rat model of collagen-induced arthritis assessed as increase in body weight at 0.38 mg/kg, ip administered on day 17 and treated until day 31; type: organism-based; details: in vivo; procedure, shortened: as §2
Rattus norvegicus [5] = experiment: Antiarthritic activity in dark agouti rat model of collagen-induced arthritis assessed as decrease in disease severity at 0.38 mg/kg, ip administered on day 17 and treated until day 31 by macroscopic observation analysis; type: functional, organism-based
Procedure, shortened: (§3)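 Dark agouti rats with collagen-induced arthritis; daily i.p. dosing from disease onset (day 17), doses equimolar to 0.3 mg/kg MTX, DMSO kept at 2% (v/v). Arthritis scored macroscopically three times weekly: 1 point per swollen toe, 1 per swollen foot knuckle, 5 for swollen ankle, 0–15 per limb, maximum 60 per rat. n = 8 per group, 10 for vehicle; mean ± SEM.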

HL-60 [6] = experiment: Cytotoxicity against human HL60 cells assessed reduction in cell viability incubated for 48 hrs in presence of ROS scavenger pyruvate by Alamar blue assay; type: cell-based; details: HL-60, 48 h; procedure, shortened: as §1
HeLa [7] = experiment: Cytotoxicity against human HeLa cells assessed as reduction in cell viability incubated for 48 hrs in presence of ROS scavenger pyruvate by Alamar blue assay; type: cell-based; procedure, shortened: as §1
[8] = Permeability of compound across artificial lipid/oil/lipid tri-layer membrane by PAMPA assay
HEK293 [9] = experiment: Cytotoxicity against human HEK293 cells assessed as reduction in cell viability incubated for 48 hrs in absence of ROS scavenger pyruvate by Alamar blue assay; type: cell-based; details: HEK293, 48 h; procedure, shortened: as §1
[10] = Prodrug activation in PBS buffer assessed as H2O2-mediated hydrolysis by measuring half life at pH 7.4 measured up to 24 hrs by RP-HPLC/UV analysis; type: physicochemical; details: pH 7.4, 24 h
[11] = Half life of compound in culture media in absence of ROS scavenger pyruvate; type: physicochemical
[12] = Prodrug activation in PBS buffer assessed as H2O2-formation of methotrexate at pH 7.4 measured up to 24 hrs by RP-HPLC/UV analysis; type: physicochemical; details: pH 7.4, 24 h
[13] = Half life in human HEK293 cells in absence of ROS scavenger pyruvate; type: ADME, cell-based
[14] = Apparent intrinsic clearance in rat liver microsomes; type: ADME, Microsome; details: read-out: CLH
Procedure, shortened: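 Apparent intrinsic clearance (CL'int, mL/min/kg) determined in pooled rat liver microsomes.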

[15] = Half life of compound in PBS buffer; type: physicochemical
HL-60 [16] = experiment: Induction of apoptosis in human HL60 cells assessed as apoptotic cells at 0.1 uM in absence of ROS scavenger pyruvate by annexin V-FITC/propidium iodide staining based flow cytometry (reference value: 3 %); type: functional
Procedure, shortened: (§4)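 HL-60 cells in RPMI without pyruvate, treated 48 h at 10, 1 and 0.1 μM (vehicle 0.1% DMSO); annexin V/PI staining, flow cytometry gating singlets, apoptotic fraction taken as P4 + P5 populations; at least triplicates, mean ± SD; two-tailed unpaired t-test, p < 0.05.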

Rattus norvegicus [17] = experiment: Antiarthritic activity in dark agouti rat model of collagen-induced arthritis assessed as decrease in disease severity at 0.3 mg/kg, ip administered on day 17 and treated until day 31 by macroscopic observation analysis; type: functional, organism-based; procedure, shortened: as §3
HEK293 [18] = experiment: Cytotoxicity against human HEK293 cells assessed as reduction in cell viability incubated for 48 hrs in presence of ROS scavenger pyruvate by Alamar blue assay; type: cell-based; details: HEK293, 48 h; procedure, shortened: as §1
HL-60 [19] = experiment: Induction of apoptosis in human HL60 cells assessed as apoptotic cells at 0.1 to 10 uM in absence of ROS scavenger pyruvate by annexin V-FITC/propidium iodide staining based flow cytometry (reference value: 3 %); type: functional; procedure, shortened: as §4
[20] = Toxicity in dark agouti rat model of collagen-induced arthritis assessed as increase in body weight at 0.36 mg/kg, ip administered on day 17 and treated until day 31; type: organism-based; details: in vivo; procedure, shortened: as §2
[21] = Toxicity in dark agouti rat model of collagen-induced arthritis assessed as adverse effect at 0.36 mg/kg, ip administered on day 17 and treated until day 31; type: organism-based; details: in vivo; procedure, shortened: as §2
Rattus norvegicus [22] = experiment: Antiarthritic activity in dark agouti rat model of collagen-induced arthritis assessed as decrease in disease severity at 0.36 mg/kg, ip administered on day 17 and treated until day 31 by macroscopic observation analysis; type: functional, organism-based; procedure, shortened: as §3
Rattus norvegicus [23] = experiment: Antiarthritic activity in dark agouti rat model of collagen-induced arthritis assessed as decrease in disease severity at 0.42 mg/kg, ip administered on day 17 and treated until day 31 by macroscopic observation analysis; type: functional, organism-based; procedure, shortened: as §3
[24] = Half life in rat plasma; type: ADME, cell-free
Procedure, shortened: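 Reconstituted freeze-dried rat plasma diluted 1:1 with PBS to pH 7.4, incubated at 37 °C; half-life determined.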

[25] = Toxicity in dark agouti rat model of collagen-induced arthritis assessed as adverse effect at 0.42 mg/kg, ip administered on day 17 and treated until day 31; type: organism-based; details: in vivo; procedure, shortened: as §2
[26] = Half life in human HEK293 cells in presence of paraquat and absence of ROS scavenger pyruvate; type: ADME, cell-based
[27] = Toxicity in dark agouti rat model of collagen-induced arthritis assessed as increase in body weight at 0.42 mg/kg, ip administered on day 17 and treated until day 31; type: organism-based; details: in vivo; procedure, shortened: as §2
[28] = (§5) Ratio of IC50 for human HL60 cells assessed as reduction in cell viability incubated for 48 hrs in presence of ROS scavenger pyruvate by Alamar blue assay to IC50 for human HL60 cells assessed as reduction in cell viability incubated for 48 hrs in absence of ROS scavenger pyruvate by Alamar blue assay; type: cell-based, HL-60; details: read-out: Ratio IC50
Procedure, shortened: (§6)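 Ratio of 48 h Alamar blue IC50 values with versus without pyruvate as ROS scavenger, in HEK293 or HL-60 cells; each IC50 from at least three replicates.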

[29] = as §5, with “HEK293” for “HL60”; type: cell-based; details: read-out: Ratio IC50; procedure, shortened: as §6
[30] = Stability of compound in human HEK293 cells preincubated for 24 hrs followed by compound addition and subsequent removal of HEK293 cells in absence of ROS scavenger pyruvate; type: ADME, cell-based
HL-60 [31] = experiment: Cytotoxicity against human HL60 cells assessed as reduction in cell viability incubated for 48 hrs in presence of ROS scavenger pyruvate by Alamar blue assay relative to parent compound; type: cell-based; details: hl-60, 48 h

Compound | IC50 (HL-60 [1]) [µM] | IC50 (HeLa [2]) [µM] | IC50 (HL-60 [6]) [µM] | IC50 (HeLa [7]) [µM] | Papp [8] [nm/s] | IC50 (HEK293 [9]) [µM] | t1/2 [10] [h] | half-life [11] [h] | half-life [13] [h] | CLint scaled [14] [L/h/kg] | half-life [15] [h] | Activity (HL-60 [16]) [%] | IC50 (HEK293 [18]) [µM] | Activity (HL-60 [19]) [%] | other results
Nc1nc(N)c2nc(CN(Cc3ccc(B(O)O)cc3)c3ccc(C(=O)N[C@@H](CCC(=O)O)C(=O)O)cc3)cnc2n1 | 0.0075 | 0.0192 | 0.0383 | 0.0422 | – | – | – | – | – | – | – | – | – | – | Activity [3]: Non-Toxic; Activity [4]: Non-Toxic; Activity (Rattus norvegicus [5]): inactive
CN(Cc1cnc2nc(N)nc(NC(=O)OCc3ccccc3)c2n1)c1ccc(C(=O)N[C@@H](CCC(=O)O)C(=O)O)cc1 | > 1 | – | – | – | < 15 | > 1 | > 24 | > 24 | – | – | – | – | – | – | Drug metabolism [12]: Not Active
CN(Cc1cnc2nc(N)nc(N)c2n1)c1ccc(C(=O)N[C@@H](CCC(=O)O)C(=O)O)cc1 [METHOTREXATE] | 0.0089 | 0.021 | 0.0098 | 0.0593 | < 15 | 0.0286 | – | > 24 | > 24 | 0.09 | > 24 | 14 | 0.035 | 17 | Activity (Rattus norvegicus [17]): Active
CN(Cc1cnc2nc(N)nc(N)c2n1)c1ccc(C(=O)N[C@@H](CCC(=O)N2CCSC2=O)C(=O)O)cc1 | 0.04 | 0.164 | 0.036 | 0.207 | – | – | – | – | – | – | – | – | – | – | Activity [20]: Non-Toxic; Activity [21]: Non-Toxic; Activity (Rattus norvegicus [22]): inactive
Nc1nc(N)c2nc(CNc3ccc(C(=O)N[C@@H](CCC(=O)O)C(=O)O)cc3)cnc2n1 [AMINOPTERIN] | 0.0025 | 0.0083 | 0.003 | 0.0036 | – | – | – | – | – | – | – | – | – | – | –
CN(Cc1cnc2nc(N)nc(NC(=O)OCc3ccc(B(O)O)cc3)c2n1)c1ccc(C(=O)N[C@@H](CCC(=O)O)C(=O)O)cc1 | 0.0403 | 0.156 | 0.203 | 0.194 | < 15 | 0.0629 | 0.29 | 3.4 | 107 | 0.108 | > 24 | 7 | 0.192 | 17 | Activity (Rattus norvegicus [23]): Active; half-life [24]: 16.4 h; Activity [25]: Non-Toxic; half-life [26]: 63.2 h; Activity [27]: Non-Toxic; selectivity ratio at 48 h [28]: 5; selectivity ratio at 48 h [29]: 5; t1/2 [30]: 16.1 h; fold change (FC) (HL-60 [31]): 20

Reference: ChEMBL document CHEMBL4613234, “Auxiliary in vitro and in vivo biological evaluation of hydrogen peroxide sensitive prodrugs of methotrexate and aminopterin for the treatment of rheumatoid arthritis” (Bioorg Med Chem, 2020)
